Source: ChEMBL document CHEMBL1125520, “Improved brain delivery of AZT using a glycosyl phosphotriester prodrug” (1992)

Key:
Mus musculus [1] = experiment: In Vivo detection in Mice plasma after oral administration of 20 mg/kg detected in the form of AZT after 48 hr; assay type: functional, organism-based; set-up: dose 20 mg/kg
Mus musculus [2] = experiment: In Vivo detection in Mice plasma after oral administration of 20 mg/kg detected in the form of AZT 5`-P after 48 hr; assay type: functional, organism-based; set-up: dose 20 mg/kg
Mus musculus [3] = experiment: In Vivo detection in Mice plasma after oral administration of 20 mg/kg detected in the form of AZT after 24 hr; assay type: functional, organism-based; set-up: dose 20 mg/kg
Mus musculus [4] = experiment: In Vivo detection in Mice plasma after oral administration of 20 mg/kg detected in the form of AZT 5`-P after 4 hr; assay type: functional, organism-based; set-up: dose 20 mg/kg
Mus musculus [5] = experiment: In Vivo detection in Mice plasma after oral administration of 20 mg/kg detected in the form of AZT 5`-P after 8 hr; assay type: functional, organism-based; set-up: dose 20 mg/kg
Mus musculus [6] = experiment: In Vivo detection in Mice plasma after oral administration of 20 mg/kg detected in the form of AZT after 4 hr; assay type: functional, organism-based; set-up: dose 20 mg/kg
Mus musculus [7] = experiment: In Vivo detection in Mice plasma after oral administration of 20 mg/kg detected in the form of AZT after 1 hr; assay type: functional, organism-based; set-up: dose 20 mg/kg
Mus musculus [8] = experiment: In Vivo detection of total AZT in Mice plasma after oral administration of 20 mg/kg after 0.5 hr; assay type: functional, organism-based; set-up: dose 20 mg/kg
How it was run: (§1)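 Male Swiss mice (18–20 g, six weeks old) given the test substance or vehicle ([…]) by gavage as a 3 mM solution (1.5 µmol/mouse). Aortic blood was collected into heparinized tubes at 0.5–48 h and centrifuged at 13000g for 10 min. Plasma was stored at -22 °C and analysed by HPLC. Three mice were used per time point, in triplicate. Values were not corrected for recovery.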

Mus musculus [9] = experiment: In Vivo detection of total AZT in Mice plasma after oral administration of 20 mg/kg after 1 hr; assay type: functional, organism-based; set-up: dose 20 mg/kg; how it was run: as §1
Mus musculus [10] = experiment: In Vivo detection in Mice plasma after oral administration of 20 mg/kg detected in the form of AZT 5`-P after 2 hr; assay type: functional, organism-based; set-up: dose 20 mg/kg
Mus musculus [11] = experiment: In Vivo detection of total AZT in Mice plasma after oral administration of 20 mg/kg after 48 hr; assay type: functional, organism-based; set-up: dose 20 mg/kg; how it was run: as §1
Mus musculus [12] = experiment: In Vivo detection of total AZT in Mice plasma after oral administration of 20 mg/kg after 24 hr; assay type: functional, organism-based; set-up: dose 20 mg/kg; how it was run: as §1
Mus musculus [13] = experiment: In Vivo detection of total AZT in Mice plasma after oral administration of 20 mg/kg after 2 hr; assay type: functional, organism-based; set-up: dose 20 mg/kg; how it was run: as §1
Mus musculus [14] = experiment: In Vivo detection of total AZT in Mice plasma after oral administration of 20 mg/kg after 4 hr; assay type: functional, organism-based; set-up: dose 20 mg/kg; how it was run: as §1
Mus musculus [15] = experiment: In Vivo detection in Mice plasma after oral administration of 20 mg/kg detected in the form of AZT 5`-P after 0.5 hr; assay type: functional, organism-based; set-up: dose 20 mg/kg
Mus musculus [16] = experiment: In Vivo detection in Mice plasma after oral administration of 20 mg/kg detected in the form of AZT 5`-P after 1 hr; assay type: functional, organism-based; set-up: dose 20 mg/kg
Mus musculus [17] = experiment: In Vivo detection in Mice plasma after oral administration of 20 mg/kg detected in the form of AZT after 0.5 hr; assay type: functional, organism-based; set-up: dose 20 mg/kg
Mus musculus [18] = experiment: In Vivo detection in Mice plasma after oral administration of 20 mg/kg detected in the form of AZT after 8 hr; assay type: functional, organism-based; set-up: dose 20 mg/kg
Mus musculus [19] = experiment: In Vivo detection in Mice plasma after oral administration of 20 mg/kg detected in the form of AZT 5`-P after 24 hr; assay type: functional, organism-based; set-up: dose 20 mg/kg
Mus musculus [20] = experiment: In Vivo detection of total AZT in Mice plasma after oral administration of 20 mg/kg after 8 hr; assay type: functional, organism-based; set-up: dose 20 mg/kg; how it was run: as §1
Mus musculus [21] = species: Mus musculus; experiment: In Vitro detection by Gray and Whittaker method for % of internalization by comparing with external nucleoside of 2000 nM/g; assay type: functional
How it was run: (§2)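 Crude synaptosomes from three mouse brains were prepared by Gray–Whittaker homogenization in 10% sucrose buffered with 5 mM Tris-HCl, pH 7.4. The 7000g pellet was resuspended and incubated with each nucleoside at 3 mM for 15 min at 37 °C, stopped by cold 10-fold dilution and washed twice. Internal nucleoside was extracted in acetonitrile–water (3:1) and measured by HPLC.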

Mus musculus [22] = experiment: In Vivo detection in Mice plasma after oral administration of 20 mg/kg detected in the form of AZT after 2 hr; assay type: functional, organism-based; set-up: dose 20 mg/kg
Mus musculus [23] = species: Mus musculus; experiment: In Vitro detection by Gray and Whittaker method for the total internal nucleoside; assay type: functional; how it was run: as §2
Mus musculus [24] = species: Mus musculus; experiment: Concentration of external nucleoside in mouse brain; assay type: functional
How it was run: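 Male Swiss mice (6 weeks, 18–20 g) dosed by oral gavage in saline vehicle at 20 mg/kg AZT or molar equivalent (3 mM, 1.5 µmol/mouse). Brains taken 0.5–48 h post-dose, homogenized in acetonitrile–water 3:1, centrifuged, lyophilized and filtered. Analysed by column-switching C18 HPLC with diode-array detection against spiked standards and vehicle controls. Three mice per time point, triplicates; not recovery-corrected.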

Cc1cn([C@H]2C[C@H](N=[N+]=[N-])[C@@H](CO)O2)c(=O)[nH]c1=O [ZIDOVUDINE]
Plasma content (Mus musculus [1]): 0 nM ml-1 | Plasma content (Mus musculus [2]): 0 nM ml-1 | Plasma content (Mus musculus [3]): 0 nM ml-1 | Plasma content (Mus musculus [4]): 0 nM ml-1 | Plasma content (Mus musculus [5]): 0 nM ml-1 | Plasma content (Mus musculus [6]): 4.4 nM ml-1 | Plasma content (Mus musculus [7]): 15.7 nM ml-1 | Plasma content (Mus musculus [8]): 48.3 nM ml-1 | Plasma content (Mus musculus [9]): 43.2 nM ml-1 | Plasma content (Mus musculus [10]): 13.1 nM ml-1 | Plasma content (Mus musculus [11]): 0 nM ml-1 | Plasma content (Mus musculus [12]): 0 nM ml-1 | Plasma content (Mus musculus [13]): 19.1 nM ml-1 | Plasma content (Mus musculus [14]): 4.4 nM ml-1 | Plasma content (Mus musculus [15]): 21.7 nM ml-1 | Plasma content (Mus musculus [16]): 27.5 nM ml-1 | Plasma content (Mus musculus [17]): 26.6 nM ml-1 | Plasma content (Mus musculus [18]): 0 nM ml-1 | Plasma content (Mus musculus [19]): 0 nM ml-1 | Plasma content (Mus musculus [20]): 0 nM ml-1 | Internalisation (Mus musculus [21]): 0.03% | Plasma content (Mus musculus [22]): 6 nM ml-1

Cc1cn([C@H]2C[C@H](N=[N+]=[N-])[C@@H](COP(=O)(O)O)O2)c(=O)[nH]c1=O [AZIDOTHYMIDINE MONOPHOSPHATE]
Brain content (Mus musculus [23]): 1.1 nM/g | External nucleoside (Mus musculus [24]): 2000 nM/g | Internalisation (Mus musculus [21]): 0.06%
